This note sets out measurements from ChEMBL document CHEMBL4396949, “Anti-cancer potential of novel glycosylated 1,4-substituted triazolylchalcone derivatives” (Bioorg Med Chem Lett, 2019).

Each structure is given as a SMILES string.

Data set [1] is described as follows: Antiproliferative activity against human WI38 cells incubated for 24 hrs by MTT assay. The class given is cell-based, WI-38. As to conditions: read-out: LD50. In outline: (§1)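 Cells exposed to compounds at […]; viability read by MTT assay. LD50 derived from concentration-response. MDA-MB-468: triple-negative (ER-, PR-, HER2-) breast cancer. MCF-7: ER+, PR+, HER2- breast cancer. WI-38: non-cancerous lung fibroblasts. Selectivity index taken as WI-38 LD50 divided by cancer-cell LD50.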
In general terms: Formazan colour is commonly taken as a measure of viable cells.

Data set [2] can be described thus: Selectivity index, ratio of LD50 for human WI38 cells to LD50 for human MCF7 cells. The class given is toxicity. As to conditions: WI38 cells and MCF7 cells, read-out: Selectivity Index. A digest of the protocol: (§2)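 MTT cytotoxicity after exposure to […] in MDA-MB-468, MCF-7 and WI-38 fibroblasts; LD50 determined per line; selectivity index calculated as WI-38 LD50 divided by cancer-cell LD50.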

For data set [3], the system named is MDA-MB-468. The data set is described as follows: Antiproliferative activity against human MDA-MB-468 cells incubated for 24 hrs by MTT assay. The class given is functional. The note with it: MDA-MB-468, 24 h, read-out: LD50 (the source's name). In outline:
as §1

In data set [4] the test system is MCF7. The data set is described as follows: Antiproliferative activity against human MCF7 cells incubated for 24 hrs by MTT assay. The class given is functional. The note with it: MCF7, 24 h, read-out: LD50 (the source's name). In outline:
as §1

A short description of data set [5]: Selectivity index, ratio of LD50 for human WI38 cells to LD50 for human MDA-MB-468 cells. The class given is toxicity. As to conditions: WI38 cells and MDA-MB-468 cells, read-out: Selectivity Index. A digest of the protocol:
as §2

Consider `COc1cc(/C=C/C(=O)c2ccc(OCc3cn([C@@H]4O[C@H](CO)[C@@H](O)[C@H](O)[C@H]4O)nn3)cc2)cc(OC)c1`, for which, in data set [1], the CC50 at 24 h worked out at 52 µM. Also, the figures for the selectivity ratio in data set [2] and in data set [5] were 0.72 and 1.56, respectively. The values for the CC50 in data set [3] and in data set [4] were 33 µM and 72 µM, respectively.

On to `CCOc1ccc(/C=C/C(=O)c2ccc(OCc3cn([C@@H]4O[C@H](CO)[C@@H](O)[C@H](O)[C@H]4O)nn3)cc2)cc1`, for which the CC50 at 24 h in data set [1] worked out at 78 µM. In addition, the results for the selectivity ratio in data set [2] and in data set [5] were 1.15 and 1.05, respectively. Besides, the figures for the CC50 in data set [3] and in data set [4] were 74 µM and 68 µM, respectively.

Take `COc1ccc(/C=C/C(=O)c2ccc(OCc3cn([C@@H]4O[C@H](CO)[C@@H](O)[C@H](O)[C@H]4O)nn3)cc2)cc1OCc1ccccc1`: the CC50 at 24 h in data set [1] amounted to 105 µM. Besides, the figures for the selectivity ratio in data set [2] and in data set [5] were 1.25 and 1.64, respectively. The CC50 in data set [3] was 64 µM; in data set [4], 84 µM.

As for `O=C(/C=C/c1cc(Cl)cc(Cl)c1)c1ccc(OCc2cn([C@@H]3O[C@H](CO)[C@@H](O)[C@H](O)[C@H]3O)nn2)cc1`, in data set [1], the CC50 at 24 h was determined as 64 µM. In addition, the selectivity ratio in data set [2] turned out to be 0.86; in data set [5] it was 1.03. For the same compound, the CC50 in data set [3] is 62 µM; in data set [4] it was 74 µM.

`O=C(/C=C/c1ccccc1Cl)c1ccc(OCc2cn([C@@H]3O[C@H](CO)[C@@H](O)[C@H](O)[C@H]3O)nn2)cc1`: the CC50 at 24 h in data set [1] came out at 68 µM. For the same compound, the figures for the selectivity ratio in data set [2] and in data set [5] were 0.94 and 1.06, respectively. For the same compound, the CC50 in data set [3] came to 64 µM; in data set [4], 72 µM.

As to `CC(=O)O[C@H]1C(=O)[C@@]2(C)[C@H]([C@H](OC(=O)c3ccccc3)[C@]3(O)C[C@H](OC(=O)[C@H](O)[C@@H](NC(=O)c4ccccc4)c4ccccc4)C(C)=C1C3(C)C)[C@]1(OC(C)=O)CO[C@@H]1C[C@@H]2O` [PACLITAXEL], in data set [1], the CC50 at 24 h is 35 µM. The selectivity ratio amounted to 1.2 in data set [2] and 1.29 in data set [5]. Further, the CC50 amounted to 27 µM in data set [3] and 29 µM in data set [4].

Consider `COc1cc(/C=C/C(=O)c2ccc(C#N)cc2)ccc1OCc1cn([C@@H]2O[C@H](CO)[C@@H](O)[C@H](O)[C@H]2O)nn1`, for which, in data set [1], the CC50 at 24 h was determined as 88 µM. Besides, the selectivity ratio in data set [2] was 1.13; in data set [5], 1.07. Moreover, the CC50 in data set [3] stood at 82 µM; in data set [4], 78 µM.

Regarding `COc1cc(/C=C/C(=O)c2ccc([N+](=O)[O-])cc2)ccc1OCc1cn([C@@H]2O[C@H](CO)[C@@H](O)[C@H](O)[C@H]2O)nn1`, in data set [1], the CC50 at 24 h turned out to be 75 µM. For the same compound, the values for the selectivity ratio in data set [2] and in data set [5] were 0.99 and 1.02, respectively. Moreover, the results for the CC50 in data set [3] and in data set [4] were 68 µM and 76 µM, respectively.

`COc1ccc(/C=C/C(=O)c2ccc(OCc3cn([C@@H]4O[C@H](CO)[C@@H](O)[C@H](O)[C@H]4O)nn3)cc2)cc1OC`: the CC50 at 24 h in data set [1] stood at 95 µM. The selectivity ratio is 0.83 in data set [2] and 1.08 in data set [5]. Also, the CC50 in data set [3] came to 88 µM; in data set [4], 115 µM.

Take `COc1ccccc1/C=C/C(=O)c1ccc(OCc2cn([C@@H]3O[C@H](CO)[C@@H](O)[C@H](O)[C@H]3O)nn2)cc1`: in data set [1], the CC50 at 24 h worked out at 103 µM. Moreover, the selectivity ratio in data set [2] was 1.06; in data set [5], 1.3. The CC50 in data set [3] was 79 µM; in data set [4], 97 µM.

For the compound `O=C(/C=C/c1ccc(OCc2ccccc2)cc1)c1ccc(OCc2cn([C@@H]3O[C@H](CO)[C@@H](O)[C@H](O)[C@H]3O)nn2)cc1`, the CC50 at 24 h in data set [1] is 68 µM. The selectivity ratio in data set [2] turned out to be 0.86; in data set [5] it was 1.19. For the same compound, the CC50 in data set [3] is 57 µM; in data set [4], 79 µM.

With `COc1cc(/C=C/C(=O)c2ccc(Br)cc2)ccc1OCc1cn([C@@H]2O[C@H](CO)[C@@H](O)[C@H](O)[C@H]2O)nn1`, in data set [1], the CC50 at 24 h came to 89 µM. Further, the selectivity ratio in data set [2] is 0.9; in data set [5], 1.37. In addition, the CC50 amounted to 65 µM in data set [3] and 99 µM in data set [4].

Turning to `O=C(/C=C/c1ccc(Cl)c(Cl)c1)c1ccc(OCc2cn([C@@H]3O[C@H](CO)[C@@H](O)[C@H](O)[C@H]3O)nn2)cc1`, the CC50 at 24 h in data set [1] was 55 µM. In addition, the selectivity ratio in data set [2] was 0.85; in data set [5] it was 0.93. Further, the CC50 was found to be 59 µM in data set [3] and 65 µM in data set [4].

`COc1cc(/C=C/C(=O)c2ccc(OCc3cn([C@@H]4O[C@H](CO)[C@@H](O)[C@H](O)[C@H]4O)nn3)cc2)cc(OC)c1OC`: the CC50 at 24 h in data set [1] came to 54 µM. Besides, the selectivity ratio is 0.64 in data set [2] and 1.06 in data set [5]. In addition, the figures for the CC50 in data set [3] and in data set [4] were 51 µM and 84 µM, respectively.

As for `O=C(/C=C/c1cccc([N+](=O)[O-])c1)c1ccc(OCc2cn([C@@H]3O[C@H](CO)[C@@H](O)[C@H](O)[C@H]3O)nn2)cc1`, the CC50 at 24 h in data set [1] came to 69 µM. In addition, the selectivity ratio in data set [2] came out at 1.17; in data set [5] it was 1.07. Also, the values for the CC50 in data set [3] and in data set [4] were 64 µM and 59 µM, respectively.

Turning to `COc1cccc(/C=C/C(=O)c2ccc(OCc3cn([C@@H]4O[C@H](CO)[C@@H](O)[C@H](O)[C@H]4O)nn3)cc2)c1`, in data set [1], the CC50 at 24 h was 73 µM. Also, the figures for the selectivity ratio in data set [2] and in data set [5] were 1.16 and 0.94, respectively. Further, the CC50 in data set [3] came out at 77 µM; in data set [4], 63 µM.

Turning to `COc1ccc(/C=C/C(=O)c2ccc(OCc3cn([C@@H]4O[C@H](CO)[C@@H](O)[C@H](O)[C@H]4O)nn3)cc2)cc1`, the CC50 at 24 h in data set [1] was 72 µM. Moreover, the selectivity ratio in data set [2] turned out to be 1.36; in data set [5], 1.84. The CC50 in data set [3] stood at 39 µM; in data set [4], 53 µM.

Turning to `COc1cc([C@@H]2c3cc4c(cc3[C@@H](O[C@@H]3O[C@@H]5CO[C@@H](C)O[C@H]5[C@H](O)[C@H]3O)[C@H]3COC(=O)[C@H]23)OCO4)cc(OC)c1O` [ETOPOSIDE], the CC50 at 24 h in data set [1] is 36 µM. For the same compound, the selectivity ratio came to 0.95 in data set [2] and 1.06 in data set [5]. Besides, the CC50 is 34 µM in data set [3] and 38 µM in data set [4].

With `COc1ccc(C(=O)/C=C/c2ccc(OCc3cn([C@@H]4O[C@H](CO)[C@@H](O)[C@H](O)[C@H]4O)nn3)c(OC)c2)cc1OC`, the CC50 at 24 h in data set [1] was 96 µM. Besides, the selectivity ratio in data set [2] was determined as 1.45; in data set [5], 1.43. For the same compound, the figures for the CC50 in data set [3] and in data set [4] were 67 µM and 66 µM, respectively.

Regarding `COc1cc(/C=C/C(=O)c2ccccc2)ccc1OCc1cn([C@@H]2O[C@H](CO)[C@@H](O)[C@H](O)[C@H]2O)nn1`, the CC50 at 24 h in data set [1] came to 98 µM. Moreover, the selectivity ratio in data set [2] stood at 0.8; in data set [5], 1.1. For the same compound, the results for the CC50 in data set [3] and in data set [4] were 89 µM and 123 µM, respectively.

Turning to `COc1cc(/C=C/C(=O)c2cc(OC)c(OC)c(OC)c2)ccc1OCc1cn([C@@H]2O[C@H](CO)[C@@H](O)[C@H](O)[C@H]2O)nn1`, the CC50 at 24 h in data set [1] was 67 µM. For the same compound, the values for the selectivity ratio in data set [2] and in data set [5] were 0.77 and 0.92, respectively. The CC50 in data set [3] was 73 µM; in data set [4], 87 µM.

On to `O=C(/C=C/c1ccc([N+](=O)[O-])cc1)c1ccc(OCc2cn([C@@H]3O[C@H](CO)[C@@H](O)[C@H](O)[C@H]3O)nn2)cc1`, for which the CC50 at 24 h in data set [1] stood at 64 µM. Also, the values for the selectivity ratio in data set [2] and in data set [5] were 1.19 and 1.49, respectively. Besides, the CC50 in data set [3] is 43 µM; in data set [4], 54 µM.
